What all share (type): functional
The test system of experiment [1] is Staphylococcus aureus. Kind of experiment: Antibacterial activity against Staphylococcus aureus ATCC 25923 assessed as inhibition of visible bacterial growth incubated for 18 to 20 hrs by CLSI method. Conditions: time 18-20 hrs. In a few lines: (§1)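 CLSI broth microdilution. Strains grown aerobically overnight on tryptic soy agar at 37 °C, adjusted to 0.5 McFarland and diluted in cation-adjusted Mueller–Hinton broth to about 5×10^5 CFU/mL. Compounds and control drugs serially diluted across the plate. Incubated aerobically at 37 °C for 18-20 h. MIC is the lowest concentration with no visible growth.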

Experiment [2] relates to Staphylococcus aureus. As to the kind of experiment: Antibacterial activity against methicillin-resistant Staphylococcus aureus ATCC 33592 assessed as inhibition of visible bacterial growth incubated for 18 to 20 hrs by CLSI method. As to conditions: time 18-20 hrs. In a few lines:
as §1

The subject of experiment [3] is Staphylococcus aureus. As to the kind of experiment: Antibacterial activity against methicillin-resistant Staphylococcus aureus NRS484 assessed as inhibition of visible bacterial growth incubated for 18 to 20 hrs by CLSI method. As to conditions: time 18-20 hrs. In a few lines: as §1
Experiment [4] relates to Streptococcus pneumoniae. As to the kind of experiment: Antibacterial activity against cephalosporin-resistant Streptococcus pneumoniae ATCC 51916 assessed as inhibition of visible bacterial growth incubated for 18 to 20 hrs by CLSI method. Conditions: time 18-20 hrs. In a few lines: as §1
Experiment [5] concerns Streptococcus pneumoniae. As to the kind of experiment: Antibacterial activity against […] Streptococcus pneumoniae ATCC 700677 assessed as inhibition of visible bacterial growth incubated for 18 to 20 hrs by CLSI method. Conditions: time 18-20 hrs. In short, it runs like this:
as §1

For experiment [6], the system named is Enterococcus faecalis. As to the kind of experiment: Antibacterial activity against vancomycin- resistant Enterococcus faecalis ATCC 51299 assessed as inhibition of visible bacterial growth incubated for 18 to 20 hrs by CLSI method. As to conditions: time 18-20 hrs. In a few lines:
as §1

The test system of experiment [7] is Enterococcus faecalis. As to the kind of experiment: Antibacterial activity against vancomycin- resistant Enterococcus faecalis ATCC 700221 assessed as inhibition of visible bacterial growth incubated for 18 to 20 hrs by CLSI method. Conditions: time 18-20 hrs. In short, it runs like this: as §1
For the next experiment, the system named is Listeria monocytogenes. Kind of experiment: Antibacterial activity against Listeria monocytogenes ATCC 19111 assessed as inhibition of visible bacterial growth incubated for 18 to 20 hrs by CLSI method. As to conditions: time 18-20 hrs. In short, it runs like this: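 Broth microdilution per CLSI. Strains grown aerobically overnight on TSA at 37 °C, suspended to 0.5 McFarland, diluted in CAMHB to about 5×10^5 CFU/mL. Agents serially diluted across plate; aerobic incubation 37 °C for 18-20 h. MIC = lowest concentration completely preventing visible growth.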

Experiment [8] relates to Staphylococcus aureus. Kind of experiment: Bactericidal activity against methicillin-resistant Staphylococcus aureus ATCC 33592 assessed as reduction in bacterial growth incubated for 18 hrs by CLSI method.
The test system of experiment [9] is Staphylococcus aureus. As to the kind of experiment: Antibacterial activity against methicillin-resistant Staphylococcus aureus USA400 infected in mouse J774 cells assessed as log reduction in intracellular growth at 8 ug/ml incubated for 18 to 22 hrs. Conditions: dose 8.0 µg/ml, time 18-22 hrs. In a few lines: (§2)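 J774 murine macrophages grown in DMEM with 10% FBS at 37 °C, 5% CO2. Cells infected with MRSA USA400 at MOI about 10:1 for 1 h, then washed with gentamicin to remove extracellular bacteria. Agents added at 8 or 16 μg/mL in triplicate, with DMSO vehicle control, for 24 h. Cells lysed with 0.1% Triton-X, lysates plated on tryptic soy agar, and CFU counted after 18-22 h at 37 °C. Analysed by two-way ANOVA with Dunnett's test.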

For experiment [10], the system named is Staphylococcus aureus. As to the kind of experiment: Antibacterial activity against methicillin-resistant Staphylococcus aureus USA400 infected in mouse J774 cells assessed as log reduction in intracellular growth at 16 ug/ml incubated for 18 to 22 hrs. Conditions: dose 16.0 µg/ml, time 18-22 hrs. In short, it runs like this:
as §2

The values below come from ChEMBL document CHEMBL4715682, “Potent trifluoromethoxy, trifluoromethylsulfonyl, trifluoromethylthio and pentafluorosulfanyl containing (1,3,4-oxadiazol-2-yl)benzamides against drug-resistant Gram-positive bacteria” (RSC Med Chem, 2020).

Structures are written as SMILES. In brackets after ≈: the same amount, converted by molar mass. Activity calls are given as the source filed them. The calls are words filed in the database; no cut-off is given here.

The term MIC denotes the least concentration at which growth counts as inhibited. In general, MBC refers to the lowest tested concentration that kills the bacteria rather than only halting them.

In the case of `O=C(Nc1nnc(-c2cccs2)o1)c1ccc([N+](=O)[O-])cc1`, the minimum inhibitory concentration (MIC) with Staphylococcus aureus [1] stood at 4 µg/mL (≈ 12.6 µM); with Staphylococcus aureus [2] it was 8 µg/mL (≈ 25.3 µM).

Consider `CN[C@H](CC(C)C)C(=O)N[C@H]1C(=O)N[C@@H](CC(N)=O)C(=O)N[C@H]2C(=O)N[C@H]3C(=O)N[C@H](C(=O)N[C@H](C(=O)O)c4cc(O)cc(O)c4-c4cc3ccc4O)[C@H](O)c3ccc(c(Cl)c3)Oc3cc2cc(c3O[C@@H]2O[C@H](CO)[C@@H](O)[C@H](O)[C@H]2O[C@H]2C[C@](C)(N)[C@H](O)[C@H](C)O2)Oc2ccc(cc2Cl)[C@H]1O` [VANCOMYCIN], for which the MIC was > 2 µg/mL in the experiment with Staphylococcus aureus [3]; 0.5 µg/mL (≈ 0.345 µM) in the experiment on Streptococcus pneumoniae [4]; 1 µg/mL (≈ 0.69 µM) with Streptococcus pneumoniae [5]; 32 µg/mL (≈ 22.1 µM) in the experiment on Enterococcus faecalis [6]; > 64 µg/mL with Enterococcus faecalis [7]; 0.5 µg/mL (≈ 0.345 µM) in the experiment on Listeria monocytogenes. Moreover, the minimal bactericidal concentration (MBC) in the experiment with Staphylococcus aureus [8] came out at 1 µg/mL (≈ 0.69 µM). Moreover, the outcome in the experiment with Staphylococcus aureus [9] and with Staphylococcus aureus [10] was inactive.
